Compounds with a hit are over-represented: about 1.9% of the library has one in this group of screens.
T cell modulator: modulates CD8 T cell binding to vesicles. 2C CD8+ T cell-vesicle binding, flow cytometry; active compounds read low. response (vesicle binding), % at 7 µM. actives 0.068% (n = 330,000);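 active means response, share of CD8 T cells binding vesicles, and their 90th percentile fluorescence all below set limits, cut at about 80% in these data, passing the limit was not always enough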;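 further: values below 100% mean blocked vesicle binding to the CD8+ T cells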
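Assay system: 2C TCR transgenic mouse naive CD8+ T cells, MACS-purified | Read-out: CD8+ gate FL2 mean fluorescence as % of same-row positive control | Signal: High-throughput flow cytometry with anti-B7-1 and anti-CD8 staining | Timing: Binding step 1.5 h, 37 °C, antibody labelling 20 min, ice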
Rce1 inh: inhibitors of yeast Ras-converting enzyme. calls only. Q03530. actives 0.27% (n = 290,000). yeast membranes, quenched prenylated peptide cleavage fluorescence;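 active means fall in fluorescence gain of 50% or more versus controls, with final raw signal at or below 3038400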;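 further: plate controls were neutral control wells for no effect and wells lacking membranes for full effect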
Target sequence (Q03530 whole entry, looked up): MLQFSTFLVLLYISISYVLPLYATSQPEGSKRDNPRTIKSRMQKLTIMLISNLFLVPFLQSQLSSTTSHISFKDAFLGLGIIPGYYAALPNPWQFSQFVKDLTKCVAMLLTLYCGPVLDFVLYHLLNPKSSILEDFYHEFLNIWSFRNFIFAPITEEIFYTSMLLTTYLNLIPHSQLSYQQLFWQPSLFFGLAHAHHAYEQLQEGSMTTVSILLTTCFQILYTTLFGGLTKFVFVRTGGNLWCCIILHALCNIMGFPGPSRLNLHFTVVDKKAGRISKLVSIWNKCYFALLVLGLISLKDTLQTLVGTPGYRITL
V-ATPase pH: regulators of yeast V-ATPase proton transport | AID 504577 | response, % at 10 µM | S. cerevisiae, pHLuorin cytosolic pH fluorescence | actives 0.37% (n = 350,000); in the data active means response mostly above about 7.3%, no sharp cut-off; inactive means mostly below about 5.4%; further: actives read high
Yeast superoxide: lowers age-related superoxide in aged yeast cells; S. cerevisiae aged cells, superoxide DHE fluorescence; active compounds read low; actives 0.18% (n = 330,000); AID 2690; superoxide response (% of plate mean), % at 10 µM;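 active means superoxide response under a set limit, about three screen SD below normal, cut at about 65% in these data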;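 further: yeast aged for seven days with compound at 30 °C before DHE staining; 100% = average MFI of all compound-treated wells on the plate with controls excluded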
MIN6 prolif: induces beta-cell replication in MIN6 cells. MIN6 cells proliferation, ATPlite luminescence, 48 h; cells starved in 0.2% serum; 100% = growth in 10% serum. actives 0.29% (n = 330,000). proliferation, % at 10 µM;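 active means compounds whose signal lies at least 3.5 SD above the mean of all wells on their plate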;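 further: 0% = DMSO-treated cells in low-serum medium and 100% = 10% serum control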
proKLK7 act: activates the human kallikrein-7 zymogen. P49862. purified proKLK7, EDANS-DABCYL substrate fluorescence; 100% is mature enzyme control, 0% vehicle. activation, % at 7 µM. actives 0.9% (n = 370,000). AID 652039;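 active means activation above the mean of all tested compounds plus 3 SD, computed per campaign excluding outliers beyond control limits, cut at about 13% in these data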
Target sequence (P49862 whole entry, looked up): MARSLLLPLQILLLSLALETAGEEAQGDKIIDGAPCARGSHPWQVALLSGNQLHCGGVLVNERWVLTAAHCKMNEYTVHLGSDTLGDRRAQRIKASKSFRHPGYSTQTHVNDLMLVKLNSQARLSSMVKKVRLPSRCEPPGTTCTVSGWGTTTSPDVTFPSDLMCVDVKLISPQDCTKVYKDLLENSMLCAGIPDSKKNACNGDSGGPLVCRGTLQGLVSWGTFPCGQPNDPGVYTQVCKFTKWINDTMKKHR
KLK7 act conf: confirmation of human kallikrein-7 zymogen activators. actives 68% (n = 3,200). shares compounds with proKLK7 act. activation, % at 7 µM. purified proKLK7, EDANS-DABCYL substrate fluorescence; scaled: vehicle 0, mature enzyme 100;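 active means activation, as change over the incubation, above the mean of all tested compounds plus 3 SD, cut at about 13% in these data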
EDANS interfere: counter-screen for kallikrein-7 activators: EDANS-DABCYL optical interference. AID 686952. actives 80% (n = 3,200). shares compounds with proKLK7 act. activation, % at 7 µM. EDANS-DABCYL substrate fluorescence interference, no enzyme, 4 h; solvent 0%, active enzyme control 100%;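 active means activation above the all-compound mean plus 3 SD, ignoring values outside control-based bounds, cut at about 4.8% in these data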;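 further: value is the 4 h activation minus the activation read at time zero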
EDANS interf: optically interferes with EDANS-DABCYL fluorescence, kallikrein-7 activator counter-screen. shares compounds with proKLK7 act. EDANS-DABCYL peptide fluorescence interference, no enzyme. actives 20% (n = 250). EC50, µM;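 active means compounds that raise the fluorescence signal in this interference counterscreen, with EC50 at or below 10 µM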;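 further: intact quenched peptide substrate alone read at 355 nm excitation and 520 nm emission; signal is fluorescence gain from T0 to T4 after four hours at room temperature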
* marks the source's active call; other numbers are inactive results; i = inactive; ? = inconclusive; / = no result given.

SMILES	T cell modulator	Rce1 inh	V-ATPase pH	Yeast superoxide	MIN6 prolif	proKLK7 act	KLK7 act conf	EDANS interfere	others
N#Cc1ccccc1OCC(=O)Nc1nnc(C2CC2)s1	376	/	2	97	-3	-1	/	/
Cc1ccc(S(=O)(=O)c2c(N)n(CCCO)c3nc4ccccc4nc23)cc1	276	i	0	103	-3	14*	-46	-48
CN(C(=O)c1ccc(S(=O)(=O)N(C)C)cc1)c1ccc2ccccc2c1	186	i	0	96	-3	0	/	/
CC(=O)Oc1ccc2c3c(c(=O)oc2c1C)CCCC3	161	i	2	91	-2	168*	531*	500*
CC(=O)c1ccc(/C=C/c2nc3ccccc3n2C)o1	356	i	0	108	-2	40*	71*	71*
COc1ccc(N2C(=O)c3n[nH]c(C)c3C2c2ccc(F)cc2)cc1 (stereo unspecified)	/	/	/	/	/	0	/	/
COC(=O)CSc1nc2ccccn2c(=O)c1C=O	127	i	-1	91	-1	59*	77*	69*
CC(CNC(=O)CC[C@H]1O[C@@H](n2cnc3c(NC(=O)c4ccccc4)ncnc32)[C@H](O)[C@@H]1O)c1ccccc1 (stereo partly specified)	/	/	/	/	/	0	/	/
CC1(c2nnnn2-c2ccc3c(c2)OCCO3)CSCC(=O)N1CCc1c[nH]c2ccccc12 (stereo unspecified)	/	/	/	/	/	0	/	/
O=C(/C=C/c1ccc2c(c1)OCO2)Nc1nncs1	996	i	-4	88	-3	13*	-22	-196
CN1C(=O)c2cc(NC(=O)Nc3ccccc3)ccc2OC[C@H]2O[C@@H](CC(=O)Nc3cc(F)ccc3F)CC[C@@H]21	/	/	/	/	/	0	/	/
O=C(c1cccn2c(=O)c3ccccc3nc12)N1CCN(Cc2ccc3c(c2)OCO3)CC1	364	i	3	84	8	15*	22*	28*
N#Cc1ccc(CC(=O)c2ccccc2)[nH]c1=O	/	/	-1	/	/	16*	100*	98*
CN1CCN(C(=O)c2cnn3c(C(F)(F)F)cc(-c4cccs4)nc23)CC1	204	i	1	95	0	19*	29*	25*
FC(F)Oc1ccc(NC(=S)NCc2nc3ccccc3[nH]2)cc1	250	i	2	94	1	0	/	/
NS(=O)(=O)c1cc(C(=O)OCC(=O)Nc2ccc3c(c2)OCO3)ccc1Cl	109	/	6	118	-4	0	/	/
O=C1[C@H]2C(c3ccccc3)=NN(c3ccccc3)[C@H]2C(=O)N1c1ccccc1	496	i	2	127	-1	22*	-364	-297
Cc1cnc(-c2nnc(N(C)C(=O)C3CCOC3)s2)cn1 (stereo unspecified)	365	i	1	81	-3	31*	43*	46*
Cc1nn(CCc2nn[nH]n2)c2nc(C(F)(F)F)cc(C(F)(F)F)c12	386	i	-1	98	-1	30*	17*	12*	EDANS interf=>70
CC(c1nc2ccccc2[nH]1)n1c(=O)c(-c2cccs2)nc2ccccc21 (stereo unspecified)	/	/	/	/	/	190*	22*	-25	EDANS interf=7.5*
CCc1cc(=O)oc2c3c(cc(OCC(=O)N[C@H](C(=O)O)[C@H](C)CC)c12)OC(C)(C)CC3	112	i	-3	84	0	48*	49*	49*
CCOCCC(=O)Nc1ccc2c(c1)c(=O)n(C)n2Cc1cccc(C(F)(F)F)c1	/	/	/	/	/	16*	6	9.7*
COc1ccc(-c2c(C)oc3c(CN4CCCC(C)C4)c(O)ccc3c2=O)cc1OC (stereo unspecified)	/	i	2	/	0	7	/	/
O=C(Nc1ccccc1)c1cc(C2CCCN(C(=O)OCc3ccccc3)C2)on1 (stereo unspecified)	/	/	/	/	/	0	/	/
Cc1cc(C)c2c(c1C)C(=O)CCC2	/	/	0	/	/	-1	/	/
SMILES	T cell modulator	Rce1 inh	V-ATPase pH	Yeast superoxide	MIN6 prolif	proKLK7 act	KLK7 act conf	EDANS interfere	others
C=CCNC(=O)CSc1ncc2c(n1)-c1c(csc1SC)CC2	322	i	1	100	3	46*	59*	69*
CC1CC(=O)N(CC(=O)Nc2cccc(F)c2)c2ccccc2S1(=O)=O (stereo unspecified)	122	i	1	105	-2	0	/	/
[N-]=[N+]=NC1CC(CO)OC1n1ccc(=O)[nH]c1=O (stereo unspecified)	911	i	0	87	-2	0	/	/
CC(=O)N1CC=C2C(C#N)=C(N)C(C#N)(C#N)[C@H](c3ccoc3)[C@H]2C1	338	i	1	96	-2	16*	16*	17*
Cc1ccc(-c2cc(C(=O)O)c3sc(N4CCCCC4)nc3n2)cc1	444	?	-3	96	0	25*	19*	23*
CNc1cccc(-c2cc(OC)c(OC)c(OC)c2)n1	/	/	/	/	/	0	/	/
CCOC(=O)c1nn(-c2ccc(Cl)cc2)c(C)cc1=O	250	i	-2	128	1	0	/	/
CC1CCCCN1C(=O)c1c(Cl)cnn1C (stereo unspecified)	81	i	1	90	0	0	/	/
Nc1cc2nn(-c3ccccc3)nc2cc1Cl	/	i	-2	/	/	21*	-50	-39
COc1ccc(CCNC/C=C/c2ccccc2)cc1	175	i	3	93	/	0	/	/
COc1ccc(C2C3=C(COC3=O)Oc3cc4c(cc32)OCO4)cc1OC (stereo unspecified)	/	/	-5	/	/	0	/	/
O=C(O)/C=C/C(=O)NCc1csc2ccccc12	427	i	3	98	2	0	/	/
CCOCCC(=O)Nc1ccc2c(c1)c(=O)n(C)n2-c1ccccc1F	/	/	/	/	/	21*	21*	22*
CCN1CCN(c2ccc(S(=O)(=O)N3CCCCC3)cc2NC(=O)c2ccccc2)CC1	353	i	-2	107	2	0	/	/
O=c1cc(CN2CCCC2)c2ccccc2o1	/	/	/	/	/	0	/	/
Cc1cc(=O)[nH]c(SCC(=O)Nc2ccc(Cl)cc2)n1	/	/	/	/	/	-1	/	/
CCOC(=O)C1CCN(C(c2cc3c(C)ccc(C)c3[nH]c2=O)c2nnnn2C2CCCCC2)CC1 (stereo unspecified)	294	i	0	75	-2	27*	1	0
CCOc1cc2c(c3c1C(c1ccccc1)N(S(=O)(=O)c1ccc(C)cc1)C3)C(=O)C=CC2=O (stereo unspecified)	/	/	/	/	/	-1	/	/
COc1ccc2cc3cc(C(=O)NCc4ccccn4)oc3nc2c1	244	i	10	104	1	42*	-18	-4
CC(=O)CC[C@@H]1CC[C@]2(CCCN(C(=O)C3CCCCC3)C2)O1	/	/	/	/	/	0	/	/

Compound activity from PubChem BioAssay.
